UPR XBP1 act – activators of adaptive arm of unfolded protein response (XBP1). actives 0.33% (n = 330,000). CHO-XBP1 luciferase reporter, IRE1-XBP1 UPR activation, luminescence; percent of tunicamycin response, DMSO as zero. activation, % at 20 µM;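 active means versus positive control, 20 µM dose yields 30% or more activation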;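 further: 100% = tunicamycin at 10 µg/mL and 0% = DMSO only wells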
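Material: CHO cell line with stable XBP1 luciferase reporter; buffer or medium: F12 medium containing 10% fetal bovine serum; compound: single point, 20 µM final compound, 1% DMSO; incubation: 6 h treatment, 37 °C; measured by: glow luminescence from Steady-Glo reagent; evaluation: activation, % of tunicamycin; control set: tunicamycin high, DMSO low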
tim10-1 inh – inhibits growth of tim10-1 mutant yeast | S. cerevisiae tim10-1 ts strain growth, BacTiter-Glo, 24 h | actives 2.2% (n = 330,000) | inhibition, % at 20 µM | AID 463190;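 active means inhibition of at least 40%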;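 further: mutant grown at 25 °C; 0% = DMSO wells with yeast and 100% = wells holding no yeast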
tim23-1 inh – growth inhibitors of tim23-1 mutant yeast; actives 1.3% (n = 330,000); S. cerevisiae tim23-1 growth, BacTiter-Glo luminescence, 24 h; inhibition, % at 20 µM; AID 463212;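 active means growth inhibition of the mutant yeast at or above 50%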;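 further: temperature-sensitive mutant grown at 25 °C; plate controls were DMSO-treated mutant yeast for no effect and medium wells lacking yeast for full effect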
TIM10 inh – growth inhibitors of TIM10 yeast strain | S. cerevisiae TIM10 strain growth, BacTiter-Glo luminescence, 24 h | inhibition, % at 10 µM | actives 1.4% (n = 330,000) | AID 463195;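 active means inhibition of 40% or more at the single tested concentration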;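 further: wild-type TIM10 isogenic control strain grown at permissive 25 °C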
CHOP UPR activ – activators of apoptotic arm of unfolded protein response (CHOP); CHO-CHOP luciferase reporter, UPR activation, luminescence; percent of tunicamycin response over DMSO baseline; activation, % at 10 µM; actives 0.34% (n = 330,000); AID 449763;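 active means at 10 µM dose, activation of 40% or more, normalized to positive control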;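 further: 100% = tunicamycin at 10 µg/mL and 0% = DMSO alone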
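System: CHO CHOP reporter cells. Amount: 500 cells per well. Buffer or medium: F12 medium, 10% FBS. Compound dosing: one dose, 10 µM in 0.5% DMSO. Incubation: 6 h compound exposure at 37 °C after overnight seeding. Technique: Steady-Glo luciferase luminescence. Benchmarks: tunicamycin and DMSO controls.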
TIM10 conf – confirmation of TIM10 yeast growth inhibitors; shares compounds with TIM10 inh; S. cerevisiae tim10 strain growth, BacTiter-Glo luminescence, 24 h; inhibition, % at 10 µM; actives 63% (n = 4,600); AID 463215;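 active means inhibition of yeast growth at or above a set limit in either of two replicates at 10 µM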;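 further: this counterscreen used the strain with wild-type TIM10; 0% = yeast with DMSO and 100% = medium wells lacking yeast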
* marks the source's active call; other numbers are inactive results; nt = no result shown. The list is not random: actives were taken first. Their share in the collection is about 3.9%.

SMILES | UPR XBP1 act | tim10-1 inh | tim23-1 inh | TIM10 inh | CHOP UPR activ | TIM10 conf
CCCCOC(=O)n1c(=S)oc2cc(Cl)ccc21 | 0 | -54 | -155 | 74* | 4 | -39
Cc1ccc2nc(/C(C#N)=C\c3ccc([N+](=O)[O-])o3)[nH]c2c1 | -9 | 17 | 29 | 84* | -8 | 95*
Nc1c2c(nc3sc4c(c13)CCCC4)-c1ccccc1CC2 | 3 | 22 | 23 | 43* | 4 | 41*
O=C(CNC1=NCCC1)c1ccc(Cl)cc1 | 2 | 23 | 15 | 26 | 0 | nt
CCC(c1nnnn1C1CCCCC1)N1CCN(C(=O)c2ccco2)CC1 (centres undefined) | 0 | 26 | 9 | 3 | -2 | nt
O=C(Cc1ccccc1)N/N=C/c1cc(Br)cc(Cl)c1O | 0 | 39 | 38 | 45* | 0 | 51*
CCOc1ccc(NC(=O)COC(=O)Cc2ccsc2)cc1 | 6 | -4 | 3 | 10 | 3 | nt
Cc1c(Cl)cccc1NC(=O)COC(=O)Cn1cnc2c1c(=O)n(C)c(=O)n2C | 2 | 16 | 6 | 3 | 2 | nt
COc1ccc(CC(=O)NCC2CCCN(Cc3ccc(OC(F)(F)F)cc3)C2)cc1 (centres undefined) | -6 | -3 | 8 | 98* | 0 | 11
Cc1ccc(/C=N/n2cc(-c3ccccc3)[nH]c2=S)s1 | -1 | 24 | 28 | 41* | 4 | 42*
Cc1cc(C)cc(C(=O)NC(CC(N)=O)c2ccc(N3CCN(c4ccccc4)CC3)c([N+](=O)[O-])c2)c1 (centres undefined) | 1 | -1 | 6 | 49* | -1 | -5
O=C(CC1C(=O)NCCN1Cc1cccc(Oc2ccccc2)c1)NCCc1ccccn1 (centres undefined) | -1 | 37 | 18 | 39 | 1 | nt
COc1ccc(-c2ccnc(-c3ccc(O)cc3)n2)cc1 | 18 | 20 | 16 | 33 | 5 | nt
COCC(=O)N1CCC(Oc2ccc(C(=O)NCCCC3CCCC3)cc2)CC1 | -6 | 12 | 10 | 1 | 0 | nt
COc1ccc(-c2nc(SC)n(C(=O)c3ccco3)n2)cc1 | -1 | 27 | 23 | 42* | 5 | 18
COc1ccc(-c2nc3ccc(C)cn3c2NCc2ccc3c(c2)OCO3)cc1 | -2 | 25 | 32 | 35 | 5 | nt
CN(C(=O)c1cnc(N2CCN(c3ncccn3)CC2)c2ccccc12)c1ccc(Cl)cc1 | -4 | 38 | 11 | 52* | 1 | 28*
N/C(=N\OC(=O)Cc1ccc(Cl)cc1)c1cccnc1 | 1 | 26 | 17 | -1 | -1 | nt
Cc1ccccc1CN1CCNC(=O)C1CC(=O)NCCN1CCCCC1=O (centres undefined) | -4 | 3 | 5 | 5 | -5 | nt
Nc1c(C(=O)Nc2ccccc2F)sc2nc(-c3ccco3)ccc12 | -2 | 18 | 6 | 41* | 1 | 19
CCCCCCOC(=O)Sc1nc2ccccc2o1 | -2 | -19 | 38 | 77* | 0 | 72*
O=c1[nH]c(NNC(=S)NC2CCCCC2)nc2c1C1(CCCC1)Cc1ccccc1-2 | -1 | 29 | 40 | 41* | 2 | 32*
N/C(=N\OC(=O)c1ccc2ccccc2c1)c1ccccc1Cl | 0 | 36 | 15 | 84* | 9 | 85*
O=C(Cn1cnc2c(oc3ccccc32)c1=O)c1ccccc1 | 2 | 16 | 42 | 49* | 1 | 29
CC(=O)Cc1nsc(NC(=O)c2ccccc2Cl)n1 | 3 | 23 | 38 | 51* | 1 | -10
SMILES | UPR XBP1 act | tim10-1 inh | tim23-1 inh | TIM10 inh | CHOP UPR activ | TIM10 conf
c1ccc(Nc2ccccn2)cc1 | 1 | 19 | 21 | 24 | 1 | nt
CCOc1ccc(-n2c(SCC(=O)Nc3cc(C)on3)nc3c(c2=O)SCC3)cc1 | 0 | -9 | 5 | 10 | 1 | nt
C/C(=N\OCC(=O)N/N=C/c1ccc(C)cc1O)c1cccs1 | -3 | 18 | 18 | 53* | 1 | 26
Cc1cc(F)ccc1NCc1cc2c(cc1[N+](=O)[O-])OCO2 | -2 | 29 | 34 | 45* | -2 | 41*
CC(=O)c1ccc(NC(=S)Nc2ccc(Br)c(Cl)c2)cc1 | -2 | 37 | 44 | 42* | 1 | 24
CCOc1ccc(CN(C)CC(=O)Nc2ccccc2C(=O)NC2CC2)cc1 | -1 | 3 | 11 | 3 | 0 | nt
O=C(C1CCN(c2ncnc3c2nc2n3CCCCC2)CC1)N1CCCCC1 | -4 | 0 | -7 | -7 | -1 | nt
CCn1c2ccccc2c2cc(CNCc3ccc(OC)cc3OC)ccc21 | 5 | 2 | 20 | 49* | 1 | 23
COc1ccc(-c2oc3ncn(CCN4CCOCC4)c(=N)c3c2-c2ccc(OC)cc2)cc1 | 2 | 37 | 35 | 42* | 4 | 19
COCCn1c(=S)[nH]c2cc(C(=O)N3CCCC(C)C3)ccc2c1=O (centres undefined) | -6 | 6 | 0 | 4 | 1 | nt
Cn1c(CC(=O)Nc2ccc(Cl)c(Cl)c2)n[nH]c1=S | -2 | -2 | 1 | -5 | -2 | nt
CC(=NNC(=O)Cn1ccc(C(F)(F)F)n1)c1ccc(-n2ccnc2)cc1 | -4 | -48 | -7 | -21 | -1 | nt
CCOC(=O)c1ccc(S(=O)(=O)n2c(CN3CCCCC3)nc3ccccc32)cc1 | 2 | 37 | 35 | 50* | 1 | 28
Cc1cccc(C)c1NC(=S)NN(Cc1ccccc1)c1ccccc1 | 7 | 27 | 0 | 0 | 1 | nt
Oc1ccc(N=Nc2c(O)ccc3ccccc23)cc1 | 6 | 33 | 49 | 54* | 0 | 65*
Cc1ccc2c(c1)N(CC(=O)NC1CCCCCC1)C(=O)c1cccnc1O2 | -3 | -8 | 15 | 10 | -1 | nt
CCc1ccc2c(c1)C(c1ccc([N+](=O)[O-])cc1)=NNC(c1ccc(Br)cc1)=N2 | 0 | 8 | -11 | 4 | 15 | nt
CC1(c2ccccc2)CC(C)(C)n2c(O)c(C3=NC(=S)NC3=O)c3cccc1c32 (centres undefined) | 19 | -4 | -14 | -22 | 2 | nt
COC(=O)c1cc2ccccc2c(-c2c(OC)c(C(=O)OC)cc3ccccc23)c1OC | 5 | 30 | 46 | 44* | 4 | 30*
COc1cc(/C=C/C(=O)OCC(=O)Nc2nnc(-c3ccccc3)o2)cc(OC)c1OC | -3 | -5 | 3 | -8 | 2 | nt
CCN(CC(=O)Nc1ccc(S(=O)(=O)N2CCCC2)cc1)CC(=O)Nc1ccccc1C(F)(F)F | -2 | 22 | 22 | 14 | 1 | nt
O=C(Nc1ccc2nc(-c3cccs3)[nH]c2c1)c1cccs1 | 9 | 9 | 36 | 52* | 4 | 33*
